From ChEMBL document CHEMBL5303300, “EUbOPEN Chemogenomics Library - Multiplex” (2023)
Several values for one entry are separate records, joined by “and”; a condition that tells them apart may be missing. Equal entries are not always repeated.

System: HEK-293T
Assay: Multiplex assay against HEK293T
Assay type: toxicity, cell-based
Details: human, number of replicates 2
Procedure, shortened: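 Live cells carried four stains from seeding: Hoechst33342, BioTracker Green Microtubule Cytoskeleton Dye, MitoTracker Red and Annexin V Alexa Fluor 680. They were imaged on a CQ1 microscope at 37°C and 5% CO2 after compound addition. Using CellPathfinder machine-learning gating, cells were split into Hoechst high-intensity objects or normal cells, normal cells into healthy, pyknosed or fragmented nuclei, and pyknosed cells into mitotic or apoptotic; tubulin, mitochondrial-mass and membrane-permeability phenotypes are per cents of healthy-nucleus cells.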

[1] = 12 h, 1 µM, compound concentration 1 uM
[2] = 12 h, 10 µM, compound concentration 10 uM
[3] = 24 h, 1 µM, compound concentration 1 uM
[4] = 24 h, 10 µM, compound concentration 10 uM
[5] = 48 h, 1 µM, compound concentration 1 uM
[6] = 48 h, 10 µM, compound concentration 10 uM

Cn1ncc(NC(=O)c2nc(-c3c(F)cccc3F)sc2N)c1N1CC[C@@H](N)[C@H](F)CC1
Population Apoptotic (%) [1]: 29% and 32% | Population Healthy Nuclei (%) [1]: 85% and 86% | Population Mitochondria Different-Phenotype (%) [1]: 10% and 6% | Population Mitotic Cells (%) [1]: 70% and 67% | Population Normal (%) [1]: 92% and 95% | Population Pyknosed Nuclei (%) [1]: 10% | Population Tubulin-Different-Phenotype (%) [1]: 42% and 32% | Total Cell Count [1]: 737 and 724 | Population Apoptotic (%) [2]: 34% and 47% | Population Healthy Nuclei (%) [2]: 81% and 80% | Population Mitotic Cells (%) [2]: 65% and 52% | Population Normal (%) [2]: 95% and 97% | Population Pyknosed Nuclei (%) [2]: 16% | Population Tubulin-Different-Phenotype (%) [2]: 54% and 47% | Total Cell Count [2]: 730 and 672 | Population Apoptotic (%) [3]: 21% and 25% | Population Healthy Nuclei (%) [3]: 87% and 86% | Population Mitochondria Different-Phenotype (%) [3]: 4% | Population Mitotic Cells (%) [3]: 78% and 74% | Population Normal (%) [3]: 93% and 90% | Population Pyknosed Nuclei (%) [3]: 8% and 9% | Population Tubulin-Different-Phenotype (%) [3]: 25% and 21% | Total Cell Count [3]: 1100 and 1020 | Population Apoptotic (%) [4]: 47% and 52% | Population Healthy Nuclei (%) [4]: 85% and 86% | Population Mitochondria Different-Phenotype (%) [4]: 16% | Population Mitotic Cells (%) [4]: 52% and 47% | Population Normal (%) [4]: 97% and 95% | Population Tubulin-Different-Phenotype (%) [4]: 44% and 41% | Total Cell Count [4]: 753 and 689 | Population Apoptotic (%) [5]: 15% | Population Healthy Nuclei (%) [5]: 86% and 85% | Population Mitotic Cells (%) [5]: 90% and 84% | Population Normal (%) [5]: 89% and 85% | Population Pyknosed Nuclei (%) [5]: 4% and 5% | Population Tubulin-Different-Phenotype (%) [5]: 12% and 13% | Total Cell Count [5]: 2209 and 1829 | Population Apoptotic (%) [6]: 44% and 55% | Population Healthy Nuclei (%) [6]: 89% and 87% | Population Mitochondria Different-Phenotype (%) [6]: 10% | Population Mitotic Cells (%) [6]: 55% | Population Normal (%) [6]: 94% and 92% | Population Pyknosed Nuclei (%) [6]: 4% and 6% | Population Tubulin-Different-Phenotype (%) [6]: 29% and 23% | Total Cell Count [6]: 770 and 768

CC(C)S(=O)(=O)c1ccccc1Nc1nc(N[C@@H]2CCCN(CCCCCCCNC(=O)COc3cccc4c3C(=O)N(C3CCC(=O)N(C)C3=O)C4=O)C2)ncc1Cl (stereo not given in full)
Population Apoptotic (%) [1]: 55% and 78% | Population Fragmented Nuclei (%) [1]: 6% and 3% | Population Healthy Nuclei (%) [1]: 84% and 81% | Population Hoechst High Intensity Objects (%) [1]: 11% | Population Membrane Permeable-Phenotype (%) [1]: 0% | Population Mitochondria Different-Phenotype (%) [1]: 39% and 45% | Population Mitotic Cells (%) [1]: 44% and 21% | Population Normal (%) [1]: 88% | Population Pyknosed Nuclei (%) [1]: 8% and 14% | Population Tubulin-Different-Phenotype (%) [1]: 56% and 62% | Total Cell Count [1]: 479 and 318 | Population Apoptotic (%) [2]: 60% and 74% | Population Fragmented Nuclei (%) [2]: 3% | Population Healthy Nuclei (%) [2]: 69% and 72% | Population Hoechst High Intensity Objects (%) [2]: 18% and 14% | Population Membrane Permeable-Phenotype (%) [2]: 2% and 3% | Population Mitochondria Different-Phenotype (%) [2]: 76% | Population Mitotic Cells (%) [2]: 39% and 25% | Population Normal (%) [2]: 81% and 85% | Population Pyknosed Nuclei (%) [2]: 26% and 24% | Population Tubulin-Different-Phenotype (%) [2]: 49% and 77% | Total Cell Count [2]: 464 and 428 | Population Apoptotic (%) [3]: 48% and 83% | Population Fragmented Nuclei (%) [3]: 2% and 4% | Population Healthy Nuclei (%) [3]: 90% and 85% | Population Hoechst High Intensity Objects (%) [3]: 7% | Population Membrane Permeable-Phenotype (%) [3]: 0% | Population Mitochondria Different-Phenotype (%) [3]: 20% and 21% | Population Normal (%) [3]: 92% | Population Pyknosed Nuclei (%) [3]: 7% and 10% | Population Tubulin-Different-Phenotype (%) [3]: 40% | Total Cell Count [3]: 702 and 488 | Population Apoptotic (%) [4]: 82% | Population Fragmented Nuclei (%) [4]: 4% and 5% | Population Healthy Nuclei (%) [4]: 78% | Population Hoechst High Intensity Objects (%) [4]: 18% and 16% | Population Membrane Permeable-Phenotype (%) [4]: 0% and 1% | Population Mitochondria Different-Phenotype (%) [4]: 80% and 91% | Population Mitotic Cells (%) [4]: 17% | Population Normal (%) [4]: 81% and 83% | Population Pyknosed Nuclei (%) [4]: 17% and 16% | Population Tubulin-Different-Phenotype (%) [4]: 90% and 92% | Total Cell Count [4]: 438 and 432 | Population Apoptotic (%) [5]: 40% and 66% | Population Fragmented Nuclei (%) [5]: 8% and 4% | Population Healthy Nuclei (%) [5]: 85% | Population Hoechst High Intensity Objects (%) [5]: 8% and 7% | Population Membrane Permeable-Phenotype (%) [5]: 2% and 1% | Population Mitochondria Different-Phenotype (%) [5]: 7% and 11% | Population Mitotic Cells (%) [5]: 60% and 33% | Population Normal (%) [5]: 91% and 92% | Population Pyknosed Nuclei (%) [5]: 5% and 9% | Population Tubulin-Different-Phenotype (%) [5]: 26% and 27% | Total Cell Count [5]: 1045 and 630 | Population Apoptotic (%) [6]: 81% and 86% | Population Fragmented Nuclei (%) [6]: 5% | Population Healthy Nuclei (%) [6]: 82% and 78% | Population Hoechst High Intensity Objects (%) [6]: 17% and 20% | Population Membrane Permeable-Phenotype (%) [6]: 0% | Population Mitochondria Different-Phenotype (%) [6]: 46% and 78% | Population Mitotic Cells (%) [6]: 18% and 14% | Population Normal (%) [6]: 82% and 79% | Population Pyknosed Nuclei (%) [6]: 11% and 16% | Population Tubulin-Different-Phenotype (%) [6]: 57% and 65% | Total Cell Count [6]: 458 and 378
